Molecules are shown by their SMILES.

Experiment [1] concerns the target T1, Histamine H2 receptor (Cavia porcellus, UniProt P47747). The experiment in a line: Agonist activity at histamine H2 receptor in spontaneously beating guinea pig atrium. The experiment is classed as functional, tissue-based, Cardiac atrium.
The target in experiment [2] is T2, Histamine H2 receptor (Homo sapiens, UniProt P25021). The experiment in a line: Agonist activity at GsalphaS-fused human histamine H2 receptor expressed in Sf9 cells by steady-state GTPase assay.
T2 sequence (P25021 whole entry, the tested form may be a part): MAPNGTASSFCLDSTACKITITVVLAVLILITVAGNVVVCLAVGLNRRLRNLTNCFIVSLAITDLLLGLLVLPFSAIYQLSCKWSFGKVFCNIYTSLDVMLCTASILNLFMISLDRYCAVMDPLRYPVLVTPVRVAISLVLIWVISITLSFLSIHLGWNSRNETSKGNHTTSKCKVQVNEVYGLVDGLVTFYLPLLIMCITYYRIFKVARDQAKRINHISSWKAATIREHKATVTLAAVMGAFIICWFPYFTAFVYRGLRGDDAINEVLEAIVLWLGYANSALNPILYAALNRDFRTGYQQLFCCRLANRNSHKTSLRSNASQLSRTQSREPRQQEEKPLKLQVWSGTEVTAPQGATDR
Experiment [3] deals with T1, Histamine H2 receptor. The experiment in a line: Agonist activity at GsalphaS-fused guinea pig histamine H2 receptor expressed in Sf9 cells by steady-state GTPase assay.
The target of experiment [4] is T3, Histamine H1 receptor (Homo sapiens, UniProt P35367). The experiment in a line: Activity at human recombinant histamine H1 receptor expressed in Sf9 cells coexpressing RGS4 by steady-state GTPase activity assay. In short, it runs like this:
(§1)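 Steady-state GTPase activity was measured in Sf9 insect cell membranes. hH1R was co-expressed with RGS4; hH3R with Galphai2, Gbeta1gamma2 and RGS4; and hH4R-GAIP fusion protein with Galphai2 and Gbeta1gamma2. Agonist pEC50 or antagonist pKB was determined. Values are means of two to three experiments, each in duplicate.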

In experiment [5] the target is T4, Histamine H4 receptor (Homo sapiens, UniProt Q9H3N8). The experiment in a line: Activity at human recombinant GAIP-fused histamine H4 receptor expressed in Sf9 cells coexpressing Galphai, Gbeta1gamma2 by steady-state GTPase activity assay. The method, boiled down:
as §1

The target in experiment [6] is Histamine H2 receptor (Cavia porcellus) (UniProt P47747). The experiment in a line: Agonist activity at histamine H2 receptor in spontaneously beating guinea pig atrium assessed as increase in heart rate as relative to histamine. The following applies: Cardiac atrium. The experiment is classed as functional, tissue-based.
Histamine H2 receptor (Cavia porcellus), sequence (P47747 whole entry, the tested form may be a part): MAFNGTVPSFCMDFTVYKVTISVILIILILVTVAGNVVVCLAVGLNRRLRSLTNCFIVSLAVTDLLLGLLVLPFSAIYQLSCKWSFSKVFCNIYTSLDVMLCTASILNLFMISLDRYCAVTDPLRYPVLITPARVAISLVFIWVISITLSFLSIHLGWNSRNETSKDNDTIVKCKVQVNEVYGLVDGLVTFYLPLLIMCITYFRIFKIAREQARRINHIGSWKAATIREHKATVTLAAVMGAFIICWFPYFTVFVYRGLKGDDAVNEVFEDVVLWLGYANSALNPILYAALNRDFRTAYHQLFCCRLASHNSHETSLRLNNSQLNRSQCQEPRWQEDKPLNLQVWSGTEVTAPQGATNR
Experiment [7] has as its target T3, Histamine H1 receptor. In words: Activity at human recombinant histamine H1 receptor expressed in Sf9 cells coexpressing RGS4 by steady-state GTPase activity assay relative to histamine. In short, it runs like this:
(§2)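 Steady-state GTPase activity was measured in Sf9 insect cell membranes. hH1R was co-expressed with RGS4; hH3R with Galphai2, Gbeta1gamma2 and RGS4; and hH4R-GAIP fusion protein with Galphai2 and Gbeta1gamma2. Agonist pEC50 or antagonist pKB was determined. […] Values are means of two to three experiments, each in duplicate.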

In experiment [8] the target is T4, Histamine H4 receptor. In words: Activity at human recombinant GAIP-fused histamine H4 receptor expressed in Sf9 cells coexpressing Galphai, Gbeta1gamma2 by steady-state GTPase activity assay relative to histamine. The method, boiled down:
as §2

In experiment [9] the target is T2, Histamine H2 receptor. In words: Selectivity ratio of EC50 for human histamine H2 to EC50 for guinea pig histamine H2 receptor.
Experiment [10] has as its target T2, Histamine H2 receptor. In words: Agonist activity at GsalphaS-fused human histamine H2 receptor expressed in Sf9 cells by steady-state GTPase assay relative to histamine.
Experiment [11] concerns the target Histamine H2 receptor (Cavia porcellus) (UniProt P47747). In words: Agonist activity at GsalphaS-fused guinea pig histamine H2 receptor expressed in Sf9 cells by steady-state GTPase assay relative to histamine.

T4 sequence (Q9H3N8 whole entry, the tested form may be a part): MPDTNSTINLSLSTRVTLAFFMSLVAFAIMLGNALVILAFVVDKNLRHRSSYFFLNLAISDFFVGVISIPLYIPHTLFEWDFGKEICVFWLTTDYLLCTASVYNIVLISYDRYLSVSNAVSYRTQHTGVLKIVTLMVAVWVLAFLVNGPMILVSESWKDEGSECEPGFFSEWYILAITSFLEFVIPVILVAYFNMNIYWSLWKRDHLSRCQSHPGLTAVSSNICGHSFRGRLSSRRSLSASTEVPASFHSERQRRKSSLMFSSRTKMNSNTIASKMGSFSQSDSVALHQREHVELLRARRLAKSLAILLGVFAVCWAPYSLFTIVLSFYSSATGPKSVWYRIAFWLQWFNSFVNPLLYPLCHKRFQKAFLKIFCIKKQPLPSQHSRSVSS
T1 sequence (P47747 whole entry, the tested form may be a part): as the sequence (P47747 whole entry, the tested form may be a part) above
T3 sequence (P35367 whole entry, the tested form may be a part): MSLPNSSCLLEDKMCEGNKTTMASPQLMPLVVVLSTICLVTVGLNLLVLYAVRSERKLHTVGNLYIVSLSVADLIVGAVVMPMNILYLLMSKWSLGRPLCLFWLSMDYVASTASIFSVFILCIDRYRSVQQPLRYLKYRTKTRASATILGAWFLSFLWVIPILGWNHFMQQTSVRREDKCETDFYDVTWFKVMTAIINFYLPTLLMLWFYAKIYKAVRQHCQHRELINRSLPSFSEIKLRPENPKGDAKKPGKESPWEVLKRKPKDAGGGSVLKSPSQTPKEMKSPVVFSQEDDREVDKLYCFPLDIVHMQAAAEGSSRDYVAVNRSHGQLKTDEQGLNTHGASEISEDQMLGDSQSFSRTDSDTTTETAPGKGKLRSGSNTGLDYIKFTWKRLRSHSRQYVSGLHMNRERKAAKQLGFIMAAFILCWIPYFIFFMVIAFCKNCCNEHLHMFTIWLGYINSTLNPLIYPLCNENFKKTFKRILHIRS

By EC50 is commonly meant the concentration at which the effect is half-maximal. As for `Cc1nc(N)sc1CCCN=C(N)NC(=O)C[C@@H](C)C1CCCCC1`, the concentration for a half-maximal effect (EC50) at Histamine H2 receptor [1] was 57.5 nM; on Histamine H2 receptor [2], 20.4 nM; on Histamine H2 receptor [3], 13.2 nM.

`C[C@@H](CC(=O)NC(N)=NCCCc1cnc[nH]1)c1ccccc1`: the EC50 was 25.1 nM on Histamine H2 receptor [1]; 832 nM on Histamine H1 receptor [4]; 2.63 nM on Histamine H4 receptor [5]; 79.4 nM at Histamine H2 receptor [2]; 24 nM at Histamine H2 receptor [3].

By Emax is commonly meant the size of the effect at its maximum, as opposed to the concentration needed. Consider `C[C@@H](CC(=O)NC(=N)NCCCc1c[nH]cn1)C1CCCCC1`, for which the Emax is 103% in [6]; 51% at Histamine H1 receptor [7]; 59% on Histamine H4 receptor [8]; 99% on Histamine H2 receptor [10]; 93% in experiment [11]. Moreover, on Histamine H2 receptor [9], the Ratio EC50 was 0.84.

In the case of `Cc1nc(N)sc1CCCNC(=N)NC(=O)C[C@H](C)C1CCCCC1`, the maximal effect (Emax) in experiment [6] is 78%; on Histamine H2 receptor [10], 71%; in experiment [11] it was 90%. Also, at Histamine H2 receptor [9], the Ratio EC50 was found to be 2.05.

Consider `C[C@H](CC(=O)NC(N)=NCCCc1cnc[nH]1)C1CCCCC1`, for which the EC50 at Histamine H2 receptor [1] is 102 nM; on Histamine H1 receptor [4], 89.1 nM; on Histamine H4 receptor [5] it was 8.32 nM; on Histamine H2 receptor [2], 18.6 nM; at Histamine H2 receptor [3] it was 19.1 nM.

As to `C[C@@H](CC(=O)NC(N)=NCCCc1cnc[nH]1)C1CCCCC1`, the concentration giving a half-maximal response (EC50) on Histamine H2 receptor [1] is 33.1 nM; at Histamine H1 receptor [4], 66.1 nM; at Histamine H4 receptor [5] it was 4.57 nM; on Histamine H2 receptor [2], 6.46 nM; at Histamine H2 receptor [3], 7.76 nM.

Regarding `Cc1nc(N)sc1CCCN=C(N)NC(=O)C[C@@H](C)c1ccccc1`, the values for the concentration for a half-maximal effect (EC50) at Histamine H2 receptor [1], on Histamine H2 receptor [2] and on Histamine H2 receptor [3] were 102 nM, 53.7 nM and 17 nM, respectively.

Consider `Cc1nc(N)sc1CCCNC(=N)NC(=O)CC(C)c1ccccc1` (racemic), for which the 50% effective concentration (EC50) on Histamine H2 receptor [1] was 49 nM; at Histamine H2 receptor [2], 50.1 nM; at Histamine H2 receptor [3] it was 22.4 nM. Also, the Emax amounted to 89% in experiment [6], 82% on Histamine H2 receptor [10] and 98% in experiment [11]. Further, the Ratio EC50 at Histamine H2 receptor [9] came out at 2.22.

`Cc1nc(N)sc1CCCNC(=N)NC(=O)C[C@@H](C)c1ccccc1`: the values for the maximal response (Emax) (in experiment [6]; on Histamine H2 receptor [10]; in [11]) were 73%, 65% and 86%, respectively. Besides, the Ratio EC50 at Histamine H2 receptor [9] came to 3.14.

Take `C[C@H](CC(=O)NC(=N)NCCCc1c[nH]cn1)c1ccccc1`: the Emax in experiment [6] is 93%; on Histamine H1 receptor [7], 34%; on Histamine H4 receptor [8], 85%; on Histamine H2 receptor [10], 101%; in experiment [11], 101%. On Histamine H2 receptor [9], the Ratio EC50 was 1.58.

On to `C[C@H](CC(=O)NC(=N)NCCCc1c[nH]cn1)C1CCCCC1`, for which the Emax in experiment [6] worked out at 82%; at Histamine H1 receptor [7], 41%; on Histamine H4 receptor [8], 57%; on Histamine H2 receptor [10], 85%; in [11], 90%. Moreover, the Ratio EC50 at Histamine H2 receptor [9] stood at 0.98.

As for `C[C@@H](CC(=O)NC(=N)NCCCc1c[nH]cn1)c1ccccc1`, the Emax in [6] amounted to 102%; on Histamine H1 receptor [7], 53%; on Histamine H4 receptor [8], 82%; at Histamine H2 receptor [10], 107%; in experiment [11], 119%. Also, the Ratio EC50 at Histamine H2 receptor [9] was 3.32.

For `Cc1nc(N)sc1CCCNC(=N)NC(=O)C[C@H](C)c1ccccc1`, the 50% effective concentration (EC50) at Histamine H2 receptor [1] is 39.8 nM; on Histamine H2 receptor [2] it was 28.2 nM; at Histamine H2 receptor [3] it was 7.76 nM. The Emax in [6] was 87%; at Histamine H2 receptor [10] it was 87%; in experiment [11] it was 99%. The Ratio EC50 on Histamine H2 receptor [9] was found to be 3.6.

For the compound `C[C@H](CC(=O)NC(N)=NCCCc1cnc[nH]1)c1ccccc1`, the EC50 at Histamine H2 receptor [1] was 93.3 nM; on Histamine H1 receptor [4], 6170 nM; on Histamine H4 receptor [5] it was 22.9 nM; on Histamine H2 receptor [2] it was 120 nM; on Histamine H2 receptor [3], 75.9 nM.

On to `Cc1nc(N)sc1CCCNC(=N)NC(=O)CC(C)C1CCCCC1` (racemic), for which the EC50 was 69.2 nM at Histamine H2 receptor [1], 9.33 nM at Histamine H2 receptor [2] and 7.59 nM at Histamine H2 receptor [3]. Moreover, the values for the maximal effect (Emax) (in experiment [6]; on Histamine H2 receptor [10]; in experiment [11]) were 74%, 56% and 82%, respectively. The Ratio EC50 on Histamine H2 receptor [9] worked out at 1.24.

On to `Cc1nc(N)sc1CCCN=C(N)NC(=O)C[C@H](C)C1CCCCC1`, for which the figures for the half-maximal effective concentration (EC50) at Histamine H2 receptor [1], on Histamine H2 receptor [2] and on Histamine H2 receptor [3] were 91.2 nM, 28.8 nM and 14.1 nM, respectively.

As to `Cc1nc(N)sc1CCCNC(=N)NC(=O)C[C@@H](C)C1CCCCC1`, the results for the Emax (in [6]; on Histamine H2 receptor [10]; in experiment [11]) were 80%, 62% and 80%, respectively. Moreover, the Ratio EC50 at Histamine H2 receptor [9] amounted to 1.53.

For the compound `NCCc1c[nH]cn1` [HISTAMINE], the maximal response (Emax) (in experiment [6]; at Histamine H1 receptor [7]; on Histamine H4 receptor [8]; at Histamine H2 receptor [10]; in experiment [11]) was 100% in each case.

(Values after ChEMBL document CHEMBL1157755 (Bioorg Med Chem Lett, 2010).)
